Test results taken from ChEMBL document CHEMBL1155708, “Isoaurostatin, a novel topoisomerase inhibitor produced by Thermomonospora alba” (J Nat Prod, 2001).

Assays:
[1] = target: T1, Type II restriction enzyme BamHI (Bacillus amyloliquefaciens, UniProt P23940); assay: Inhibition of Bacillus amyloliquifaction Bam H1 assessed as undigested supercoiled pBR322 DNA concentration
T1 sequence (P23940 whole entry): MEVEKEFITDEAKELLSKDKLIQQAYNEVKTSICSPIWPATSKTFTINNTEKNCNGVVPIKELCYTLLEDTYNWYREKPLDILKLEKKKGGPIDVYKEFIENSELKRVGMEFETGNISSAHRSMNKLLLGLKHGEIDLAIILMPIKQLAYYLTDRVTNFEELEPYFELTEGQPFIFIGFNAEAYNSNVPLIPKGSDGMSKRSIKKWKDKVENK
Method in brief: (§1)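 Restriction enzyme or nuclease activity followed as the remaining undigested supercoiled pBR322 DNA (or RNA) after reaction.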

[2] = target: T2, Type II restriction enzyme PstI (Providencia stuartii, UniProt P00640); assay: Inhibition of Providencia stuartii Pst 1 assessed as undigested supercoiled pBR322 DNA concentration; method in brief: as §1
T2 sequence (P00640 whole entry): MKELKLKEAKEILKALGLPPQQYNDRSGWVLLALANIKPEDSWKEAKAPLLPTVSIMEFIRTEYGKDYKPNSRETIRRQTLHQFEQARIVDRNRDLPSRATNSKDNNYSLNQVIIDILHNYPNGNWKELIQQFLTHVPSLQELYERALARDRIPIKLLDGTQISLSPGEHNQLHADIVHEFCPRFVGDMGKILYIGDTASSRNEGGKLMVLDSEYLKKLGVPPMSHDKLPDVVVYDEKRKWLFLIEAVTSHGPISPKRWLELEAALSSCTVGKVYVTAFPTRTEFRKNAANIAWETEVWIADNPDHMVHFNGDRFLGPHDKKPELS

DNA topoisomerase 1 [3] = target: T3, DNA topoisomerase 1 (Homo sapiens, UniProt P11387); assay: Inhibition topoisomerase 1 in human A549 cells assessed as conversion of supercoiled pBR322 DNA to relaxed form; type: cell-based
T3 sequence (P11387 whole entry): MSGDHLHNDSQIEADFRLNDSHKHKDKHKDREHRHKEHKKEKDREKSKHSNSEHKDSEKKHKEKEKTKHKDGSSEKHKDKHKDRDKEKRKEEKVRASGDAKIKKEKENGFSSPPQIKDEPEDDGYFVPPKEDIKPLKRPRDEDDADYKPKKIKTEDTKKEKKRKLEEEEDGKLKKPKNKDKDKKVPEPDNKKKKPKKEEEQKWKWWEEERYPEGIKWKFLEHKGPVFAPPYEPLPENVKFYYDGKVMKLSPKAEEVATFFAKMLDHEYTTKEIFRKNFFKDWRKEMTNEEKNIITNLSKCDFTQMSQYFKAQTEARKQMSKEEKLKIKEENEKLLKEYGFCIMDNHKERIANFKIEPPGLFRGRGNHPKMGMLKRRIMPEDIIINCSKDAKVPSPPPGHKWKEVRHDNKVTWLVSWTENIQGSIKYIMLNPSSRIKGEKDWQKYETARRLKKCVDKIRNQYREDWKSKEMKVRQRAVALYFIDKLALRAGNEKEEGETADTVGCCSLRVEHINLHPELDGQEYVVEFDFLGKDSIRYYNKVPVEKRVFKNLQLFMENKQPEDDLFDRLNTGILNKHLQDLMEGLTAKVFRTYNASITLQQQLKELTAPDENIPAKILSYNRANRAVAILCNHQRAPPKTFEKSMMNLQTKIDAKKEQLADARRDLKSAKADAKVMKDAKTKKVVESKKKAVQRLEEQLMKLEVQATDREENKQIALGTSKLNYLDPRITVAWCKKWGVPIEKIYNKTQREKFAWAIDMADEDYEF
Method in brief: (§2)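 Topo I source: crude extract from cells grown 5 days, PBS-washed and pelleted (1 × 10^6 cells), then lysed 30 min on ice in Tris-HCl pH 7.5 buffer with MgCl2, EGTA, AEBSF, β-mercaptoethanol, 0.5% CHAPS and 10% glycerin. The cleared supernatant relaxes supercoiled pBR322 DNA. Products are resolved on agarose gel and scored by densitometry.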

DNA topoisomerase 1 [4] = target: T3, DNA topoisomerase 1; assay: Inhibition topoisomerase 1 in human COLO201 cells assessed as conversion of supercoiled pBR322 DNA to relaxed form; type: cell-based; method in brief: as §2
DNA topoisomerase 1 [5] = target: T3, DNA topoisomerase 1; assay: Inhibition topoisomerase 1 in human HeLa cells assessed as conversion of supercoiled pBR322 DNA to relaxed form; type: cell-based; method in brief: as §2

| Compound | IC50 [1] [µM] | IC50 [2] [µM] | IC50 (DNA topoisomerase 1 [3]) [µM] | IC50 (DNA topoisomerase 1 [4]) [µM] | IC50 (DNA topoisomerase 1 [5]) [µM] |
| --- | --- | --- | --- | --- | --- |
| CC[C@@]1(O)C(=O)OCc2c1cc1n(c2=O)Cc2cc3ccccc3nc2-1 [CAMPTOTHECIN] | > 300 | > 300 |  |  |  |
| COc1cccc2c1C(=O)c1c(O)c3c(c(O)c1C2=O)C[C@@](O)(C(=O)CO)C[C@@H]3O[C@H]1C[C@H](N)[C@H](O)[C@H](C)O1 [DOXORUBICIN] | > 200 | > 200 |  |  |  |
| O=C1Oc2cc(O)ccc2/C1=C\c1ccc(O)cc1 [ISOAUROSTATIN] | > 400 | > 400 | > 400 | > 400 | > 400 |
| C=C1NC(=O)C(C)C(CCC(C)C(=O)/C=C/C(C)=C/CC(C)CCCCCCC)OC(=O)[C@H](CC(OS(=O)(=O)O)C(N)=O)NC(=O)[C@@H](C)CNC1=O (some centres undefined) [TOPOSTATIN] | 185 | 19 | 55 | 50 | 29 |
